Ecoli rRNA inh = selective bacterial rRNA inhibition in E. coli; E. coli WT GFP vs humanized-ribosome RFP mutants, fluorescence, 24 h; hits give low values; DMSO median 0, no signal -100; GFP signal change (wild-type ribosome), % (no concentration beside the values); 1.6% of 350,000 active;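 active = significant combined selectivity score with lowered wild-type GFP, culture density cut under 30%, mutant RFP and density less affected; inactive = any of these conditions unmet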
Cneo AK release = Cryptococcus neoformans lysis via adenylate kinase release. lysis activity, % at 15 µM. C. neoformans lysis, adenylate kinase release luminescence, 4 h; normalised: neutral wells 0, clomiphene wells 100. 0.2% of 360,000 active;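 active = mean lysis activity across replicates of at least 80%, whatever share of replicates individually reach that level; inactive = mean lysis activity below 80%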
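Material: C. neoformans cells; Schedule: 4 h static compound exposure, 37 °C, read 1 h post-reagent; Measured by: adenylate kinase release luminescence; Read-out: signal increase indicating cell lysis; Controls: Clomiphene as positive lysis control.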
PglD DTNB = PglD (C. jejuni) enzyme inhibition | AID 602405 | 0.098% of 360,000 active | inhibition, % at 12.5 µM | purified PglD enzyme, DTNB colorimetric CoA detection; in the data active = inhibition above about 16%, passing the limit was not always enough
RAD54 inh = blocks human RAD54 Holliday junction branch migration; Q92698; FAM/BHQ fluorescence; inhibition, % at 10.4 µM; 0.14% of 360,000 active;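 active = mean normalized replicate activity at least 40 and at least half of replicates scoring 40 or more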;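 note: 0% = median of neutral control wells and 100% = median of positive control wells; inhibitors cause a drop in the FAM fluorescence signal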
Target sequence (Q92698 whole entry, looked up): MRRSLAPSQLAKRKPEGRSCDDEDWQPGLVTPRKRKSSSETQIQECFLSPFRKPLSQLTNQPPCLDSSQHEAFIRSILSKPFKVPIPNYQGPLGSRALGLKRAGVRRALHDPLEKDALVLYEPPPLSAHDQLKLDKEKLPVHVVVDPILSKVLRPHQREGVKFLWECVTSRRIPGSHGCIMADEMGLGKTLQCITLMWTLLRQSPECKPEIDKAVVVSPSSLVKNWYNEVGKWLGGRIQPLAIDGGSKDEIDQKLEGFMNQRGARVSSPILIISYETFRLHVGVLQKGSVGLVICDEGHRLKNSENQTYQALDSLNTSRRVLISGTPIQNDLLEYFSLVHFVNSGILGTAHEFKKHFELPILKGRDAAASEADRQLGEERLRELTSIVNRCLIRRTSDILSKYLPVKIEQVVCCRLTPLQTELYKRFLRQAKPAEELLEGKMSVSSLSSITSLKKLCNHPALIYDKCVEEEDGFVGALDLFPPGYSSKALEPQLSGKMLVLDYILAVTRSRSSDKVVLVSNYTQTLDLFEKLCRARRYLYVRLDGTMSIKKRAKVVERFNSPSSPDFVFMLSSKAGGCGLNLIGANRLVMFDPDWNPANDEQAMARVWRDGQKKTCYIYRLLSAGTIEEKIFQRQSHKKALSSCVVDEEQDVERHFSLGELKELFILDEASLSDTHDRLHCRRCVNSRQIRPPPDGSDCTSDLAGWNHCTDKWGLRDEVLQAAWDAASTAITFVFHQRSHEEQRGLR
RAD52 anneal inh = blocks human RAD52 DNA annealing. 0.46% of 360,000 active. inhibition, % at 18.7 µM. P43351. recombinant RAD52 DNA annealing, FRET fluorescence;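 active = every replicate showing at least 50% inhibition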
Starred values were filed as active, the others as inactive; · = not tested or not shown; ! = not active in a repeat. A selection: hits, their analogues and other compounds. The true share with any hit is near 1.9%.

SMILES	Ecoli rRNA inh	Cneo AK release	PglD DTNB	RAD54 inh	RAD52 anneal inh
O=C(Nc1ccc2c(c1)[C@H]1C[C@@H](CC(=O)N3CCc4ccccc4C3)O[C@H](CO)[C@H]1O2)c1ccc2c(c1)OCO2	-6	-12	0	-5	-8
CN(C)CC#Cc1ccc([C@@H]2[C@H]3CN(C(=O)C4CCCC4)CCCCN3[C@H]2CO)cc1	·	-2	2	3	-7
C[C@H]1CN([C@@H](C)CO)S(=O)(=O)c2ccc(C#Cc3ccc(F)cc3)cc2O[C@@H]1CN(C)C(=O)CN(C)C	-1	2	7	7	65*
COC(=O)[C@H]1[C@H](CO)[C@H]2Cn3c(ccc(-c4cncnc4)c3=O)[C@H]2N1CCC(F)(F)F	-1	·	·	·	-8
CNC[C@H]1Oc2c(NS(=O)(=O)c3cccs3)cccc2C(=O)N([C@@H](C)CO)C[C@H]1C	4	2	-12	-14	-7
CCNC(=O)CSc1nc2cc([N+](=O)[O-])ccc2n1-c1cccc(C(F)(F)F)c1	·	-2	2	0	·
O=C(Nc1ccccc1F)N1CC(=O)N2[C@@H](CO)[C@H](c3ccc(-c4ccc(F)cc4)cc3)[C@@H]2C1	-6	·	·	·	·
COc1ccc(Cn2c(-c3ccc(C)cc3)c[n+]3ccccc23)cc1	-34*	18	·	7	-5
C#CCOCCOCCOCCNc1nc(N2CCN(C(=O)CCCCCCCCCCNC(=O)[C@H]([C@@H](C)CC)n3cc(CCCCN=C(N)N)nn3)CC2)nc(N2CCN(C(=O)CCCCCCCCCCNC(=O)[C@@H]([C@H](C)O)n3cc(C)nn3)CC2)n1	-40*	0	0	-6	38
C/C=C/c1ccc(C2[C@@H]3CN(Cc4ccc5c(c4)OCO5)C[C@H]2N3)cc1 (stereo not given in full)	-9	·	·	·	61*!
COc1ccc(-c2cnc3c(c2)C(=O)N([C@H](C)CO)C[C@@H](C)[C@@H](CN(C)C)O3)cc1	4	1	5	5	11
Cc1ccc(C)c(S(=O)(=O)Nc2ccccc2C(=O)Nc2ccc(S(=O)(=O)Nc3ncccn3)cc2)c1	-31*	1	6	1	-51
CCOC(=O)c1sc(N=NC2=C(O)CCCC2=O)c(C(=O)OCC)c1C	-26*	1	-2	10	-16
O=C(C[C@@H]1C=C[C@@H](NC(=O)CN2CCOCC2)[C@H](CO)O1)NCc1cccc(F)c1	-1	-1	0	-4	-12
O=C(N[C@H]1CC[C@@H](CCNS(=O)(=O)c2ccccc2Cl)O[C@H]1CO)c1ccc(F)cc1	0	-2	1	-1	4
Cc1ccc2c(c1)C(c1ccc(F)cc1)N(C(=O)c1ccccc1Br)CC(=O)N2 (stereo not given)	-26*	0	-2	-28	-5
COCC#Cc1ccc2c(c1)O[C@H](CN(C)C(=O)Nc1ccccc1F)[C@H](C)CN([C@@H](C)CO)S2(=O)=O	-4	2	-1	4	-1
FC(F)(F)c1ccccc1Cc1c(-c2ccccc2)nc2ccc(Br)cn12	-27*	-1	-2	3	-50
O=C(C[C@H]1CC[C@@H]2[C@H](COC[C@H](O)CN2C(=O)Nc2ccc(Cl)c(Cl)c2)O1)NCc1ccc(Cl)c(Cl)c1	-59	-6	0	-5	-5
COc1ccc(/C=N/Nc2cc(C)nc3ccc(OC)cc23)c(OC)c1	-50	-1	-30	95*	88*
Cc1ccccc1C(=O)NNC(=S)NC(=O)COc1ccccc1	-22*	·	·	·	-8
COc1ccc(S(=O)(=O)Nc2ccc3c(c2)C(=O)N([C@@H](C)CO)C[C@H](C)[C@@H](CN(C)C)OCCCC[C@H](C)O3)cc1	4	91*	1	3	-6
CCSc1nc2ccccc2n1CCC(=O)O	·	7	4	-14	·
Cc1cccc(-c2ccc(C3[C@@H]4CN(Cc5ccccc5)C[C@H]3N4)cc2)c1 (stereo not given in full)	-61	·	·	·	50*
CCOC(=O)c1c(N)sc(C(=O)Nc2ccccc2F)c1C	-26*	-8	1	1	-17
SMILES	Ecoli rRNA inh	Cneo AK release	PglD DTNB	RAD54 inh	RAD52 anneal inh
CC(CCc1ccccc1)NC(=O)CN(C)Cc1ccc(F)cc1 (stereo not given)	-4	1	-11	-3	-13
CC=Cc1ccc2n(c1=O)C[C@H]1[C@H](CO)[C@@H](C(=O)N3CCOCC3)N(CC3CC3)[C@@H]21 (mixture of isomers)	0	84*	0	-10	-16
CN1C(=O)c2cc(NC(=O)c3cnccn3)ccc2OC[C@H]2O[C@@H](CC(=O)NCC3CC3)CC[C@H]21	3	·	·	·	·
CN=c1scc(-c2cccs2)n1/N=C/c1ccccc1O	-27*	·	·	·	-10
C[C@@H]1CCCCO[C@@H](CN(C)Cc2ccc3c(c2)OCO3)[C@H](C)CN([C@H](C)CO)C(=O)c2cc(NC(=O)c3ccccc3)ccc2O1	1	-2	-2	11	11
O=S(=O)(N[C@H]1CC[C@@H](CCn2cc(-c3ccc(F)cc3)nn2)O[C@@H]1CO)c1ccccc1F	-6	-1	0	-7	4
CN1CCN(C(=O)C[C@@H]2CC[C@@H]3[C@H](COC[C@@H](O)CN3C(=O)Nc3ccc(Cl)cc3)O2)CC1	-22	-2	0	4	0
COCC(=O)N1[C@H](CO)[C@H]2c3ccccc3N(C(=O)NC(C)C)C[C@H]21	4	-3	-2	-2	7
COc1ccc2c(c1OC)C(=O)OC2Nc1ccccc1S(=O)(=O)C(F)F (stereo not given)	·	94*	-1	-1	·
Oc1ccc(/C=N/Nc2ccc3ccccc3c2)c(O)c1	-32*	1	1	-1	-25
O=C(CSc1nnc2nnc3ccccc3n12)N1CCOCC1	-25*	1	-1	-10	-14
COc1ccc(NC(=O)/C(=C\c2cccs2)NC(=O)c2ccco2)cc1	9	-1	3	7	3
CN(C)c1cc[n+](/C(C(=S)Nc2ccc(SC(F)F)cc2)=C(/[O-])c2ccccc2)cc1	-19*	1	-3	0	-14
Cc1ccc(S(=O)(=O)NC[C@@H]2CC[C@@H]3[C@@H](CN3Cc3cc(-c4ccccc4)on3)O2)cc1	·	·	·	·	1
CC(C(=O)Nc1ccc(O)cc1)c1cccc(C(=O)c2ccccc2)c1 (stereo not given)	-37*	·	·	·	-2
O=C(N/C(=C/c1cccc(Br)c1)c1nc(=S)[nH][nH]1)c1ccccc1	·	-5	6	-1	·
O=S(=O)(Nc1ccc(-c2cn3ccccc3n2)cc1)c1ccccc1	-9	-5	-2	-7	-14
CCC(=O)N1[C@@H](CO)[C@@H](c2ccccc2)C12CN(Cc1cccnc1)C2	8	·	·	·	-20
CN1CCN(C(=O)C[C@@H]2CC[C@H]3[C@@H](COC[C@H](O)CN3C(=O)Nc3ccc(Cl)cc3)O2)CC1	-34*	-2	-3	-1	-3
CCOC(=O)c1ccc2c(c1)N(Cc1ccccc1C)C(=O)c1ccccc1S2=O (stereo not given)	·	0	7	1	·
C[C@@H]1CCCCO[C@H](CN(C)C(=O)c2ccncc2)[C@H](C)CN([C@@H](C)CO)C(=O)c2cc(NC(=O)NC3CCCCC3)ccc2O1	-3	52	3	1	·
Cc1ccc2c(Cl)c(C(=O)N/N=C/c3cccn3C)sc2c1	-22*	9	-2	2	-3
O=C(COc1ccccc1Br)c1ccc(O)cc1O	-42*	7	2	9	-1
COc1ccc(NC(=O)N2CCCCN3[C@@H](CO)[C@@H](c4ccc(C#Cc5ccccc5)cc4)[C@@H]3C2)cc1	·	9	-3	5	97*
Cc1ccc(SCCNC(=O)/C=C/c2ccccc2Cl)cc1	-24*	0	-1	-5	10
CCCCC[C@@H](/C=C/C1C(=O)C=C[C@H]1C/C=C\CCCC(=O)OC)OC(C)=O (stereo not given in full)	-23*	-3	2	-24	-5

Bioassay records deposited in PubChem by Broad Institute.
